Data: ChEMBL document CHEMBL5724801, “EUbOPEN Chemogenomics Library - Multiplex” (2024)
“And” between values parts separate entries of the source, which are not always exact repeats. Equal values may be shown once.

Tests used:
Fibroblast = assay: Multiplex assay against human fibroblast; format: toxicity, cell-based
Procedure, shortened: (§1)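 Live cells carried four stains from seeding: Hoechst33342, BioTracker Green Microtubule Cytoskeleton Dye, MitoTracker Red and Annexin V Alexa Fluor 680. They were imaged on a CQ1 microscope at 37°C and 5% CO2 after compound addition. Using CellPathfinder machine-learning gating, cells were split into Hoechst high-intensity objects or normal cells, normal cells into healthy, pyknosed or fragmented nuclei, and pyknosed cells into mitotic or apoptotic; tubulin, mitochondrial-mass and membrane-permeability phenotypes are per cents of healthy-nucleus cells.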

HEK-293T = assay: Multiplex assay against HEK293T; format: toxicity, cell-based; conditions: human; procedure, shortened: as §1
[1] = 12 h, 1 µM, compound concentration 1 uM
[2] = 12 h, 10 µM, compound concentration 10 uM
[3] = 24 h, 1 µM, compound concentration 1 uM
[4] = 24 h, 10 µM, compound concentration 10 uM
[5] = 48 h, 1 µM, compound concentration 1 uM
[6] = 48 h, 10 µM, compound concentration 10 uM

SMILES: COc1cc2nc(N3CCN(C(=O)COc4c(OC)cccc4C(C)C)CC3)nc(N)c2cc1OC.Cl.Cl
- Population Apoptotic (%) (Fibroblast; [1]): 50% and 36%
- Population Fragmented Nuclei (%) (Fibroblast; [1]): 17% and 39%
- Population Healthy Nuclei (%) (Fibroblast; [1]): 51% and 42%
- Population Hoechst High Intensity Objects (%) (Fibroblast; [1]): 4% and 9%
- Population Membrane Permeable-Phenotype (%) (Fibroblast; [1]): 3% and 5%
- Population Mitochondria Different-Phenotype (%) (Fibroblast; [1]): 6% and 7%
- Population Mitotic Cells (%) (Fibroblast; [1]): 50% and 63%
- Population Normal (%) (Fibroblast; [1]): 95% and 90%
- Population Pyknosed Nuclei (%) (Fibroblast; [1]): 30% and 18%
- Population Tubulin-Different-Phenotype (%) (Fibroblast; [1]): 40% and 43%
- Total Cell Count (Fibroblast; [1]): 123 and 182
- Population Apoptotic (%) (Fibroblast; [2]): 33% and 29%
- Population Fragmented Nuclei (%) (Fibroblast; [2]): 13% and 22%
- Population Healthy Nuclei (%) (Fibroblast; [2]): 47% and 46%
- Population Hoechst High Intensity Objects (%) (Fibroblast; [2]): 20% and 10%
- Population Membrane Permeable-Phenotype (%) (Fibroblast; [2]): 0% and 4%
- Population Mitochondria Different-Phenotype (%) (Fibroblast; [2]): 15% and 8%
- Population Mitotic Cells (%) (Fibroblast; [2]): 66% and 70%
- Population Normal (%) (Fibroblast; [2]): 79% and 89%
- Population Pyknosed Nuclei (%) (Fibroblast; [2]): 38% and 30%
- Population Tubulin-Different-Phenotype (%) (Fibroblast; [2]): 63% and 56%
- Total Cell Count (Fibroblast; [2]): 346 and 283
- Population Apoptotic (%) (Fibroblast; [3]): 68% and 57%
- Population Fragmented Nuclei (%) (Fibroblast; [3]): 23% and 40%
- Population Healthy Nuclei (%) (Fibroblast; [3]): 58% and 42%
- Population Hoechst High Intensity Objects (%) (Fibroblast; [3]): 3% and 11%
- Population Membrane Permeable-Phenotype (%) (Fibroblast; [3]): 1% and 5%
- Population Mitochondria Different-Phenotype (%) (Fibroblast; [3]): 9% and 11%
- Population Mitotic Cells (%) (Fibroblast; [3]): 31% and 42%
- Population Normal (%) (Fibroblast; [3]): 96% and 88%
- Population Pyknosed Nuclei (%) (Fibroblast; [3]): 17%
- Population Tubulin-Different-Phenotype (%) (Fibroblast; [3]): 39% and 50%
- Total Cell Count (Fibroblast; [3]): 128 and 180
- Population Apoptotic (%) (Fibroblast; [4]): 40% and 33%
- Population Fragmented Nuclei (%) (Fibroblast; [4]): 13% and 25%
- Population Healthy Nuclei (%) (Fibroblast; [4]): 45% and 40%
- Population Hoechst High Intensity Objects (%) (Fibroblast; [4]): 39% and 23%
- Population Membrane Permeable-Phenotype (%) (Fibroblast; [4]): 0% and 4%
- Population Mitotic Cells (%) (Fibroblast; [4]): 60% and 66%
- Population Normal (%) (Fibroblast; [4]): 60% and 76%
- Population Pyknosed Nuclei (%) (Fibroblast; [4]): 41% and 34%
- Population Tubulin-Different-Phenotype (%) (Fibroblast; [4]): 38% and 47%
- Total Cell Count (Fibroblast; [4]): 344 and 273
- Population Apoptotic (%) (Fibroblast; [5]): 65% and 42%
- Population Fragmented Nuclei (%) (Fibroblast; [5]): 31% and 45%
- Population Healthy Nuclei (%) (Fibroblast; [5]): 51% and 43%
- Population Hoechst High Intensity Objects (%) (Fibroblast; [5]): 4% and 10%
- Population Membrane Permeable-Phenotype (%) (Fibroblast; [5]): 0% and 8%
- Population Mitochondria Different-Phenotype (%) (Fibroblast; [5]): 11% and 10%
- Population Mitotic Cells (%) (Fibroblast; [5]): 35% and 57%
- Population Normal (%) (Fibroblast; [5]): 96% and 89%
- Population Pyknosed Nuclei (%) (Fibroblast; [5]): 16% and 11%
- Population Tubulin-Different-Phenotype (%) (Fibroblast; [5]): 30% and 57%
- Total Cell Count (Fibroblast; [5]): 125 and 193
- Population Apoptotic (%) (Fibroblast; [6]): 45% and 30%
- Population Fragmented Nuclei (%) (Fibroblast; [6]): 12% and 33%
- Population Healthy Nuclei (%) (Fibroblast; [6]): 45% and 33%
- Population Hoechst High Intensity Objects (%) (Fibroblast; [6]): 52% and 31%
- Population Membrane Permeable-Phenotype (%) (Fibroblast; [6]): 2% and 9%
- Population Mitochondria Different-Phenotype (%) (Fibroblast; [6]): 10% and 0%
- Population Mitotic Cells (%) (Fibroblast; [6]): 54% and 69%
- Population Normal (%) (Fibroblast; [6]): 47% and 68%
- Population Pyknosed Nuclei (%) (Fibroblast; [6]): 42% and 33%
- Population Tubulin-Different-Phenotype (%) (Fibroblast; [6]): 42% and 43%
- Total Cell Count (Fibroblast; [6]): 358 and 311
- Population Apoptotic (%) (HEK-293T; [1]): 35% and 46%
- Population Fragmented Nuclei (%) (HEK-293T; [1]): 12% and 8%
- Population Healthy Nuclei (%) (HEK-293T; [1]): 77% and 81%
- Population Hoechst High Intensity Objects (%) (HEK-293T; [1]): 5% and 4%
- Population Membrane Permeable-Phenotype (%) (HEK-293T; [1]): 0%
- Population Mitochondria Different-Phenotype (%) (HEK-293T; [1]): 48% and 58%
- Population Mitotic Cells (%) (HEK-293T; [1]): 64% and 53%
- Population Normal (%) (HEK-293T; [1]): 94% and 95%
- Population Pyknosed Nuclei (%) (HEK-293T; [1]): 9%
- Population Tubulin-Different-Phenotype (%) (HEK-293T; [1]): 23% and 18%
- Total Cell Count (HEK-293T; [1]): 402 and 365
- Population Apoptotic (%) (HEK-293T; [2]): 52% and 57%
- Population Fragmented Nuclei (%) (HEK-293T; [2]): 13% and 14%
- Population Healthy Nuclei (%) (HEK-293T; [2]): 69% and 67%
- Population Hoechst High Intensity Objects (%) (HEK-293T; [2]): 25% and 18%
- Population Membrane Permeable-Phenotype (%) (HEK-293T; [2]): 1% and 3%
- Population Mitochondria Different-Phenotype (%) (HEK-293T; [2]): 74% and 66%
- Population Mitotic Cells (%) (HEK-293T; [2]): 48% and 42%
- Population Normal (%) (HEK-293T; [2]): 74% and 81%
- Population Pyknosed Nuclei (%) (HEK-293T; [2]): 17% and 18%
- Population Tubulin-Different-Phenotype (%) (HEK-293T; [2]): 81% and 66%
- Total Cell Count (HEK-293T; [2]): 386 and 286
- Population Apoptotic (%) (HEK-293T; [3]): 35% and 42%
- Population Fragmented Nuclei (%) (HEK-293T; [3]): 11% and 8%
- Population Healthy Nuclei (%) (HEK-293T; [3]): 77% and 84%
- Population Hoechst High Intensity Objects (%) (HEK-293T; [3]): 5% and 2%
- Population Membrane Permeable-Phenotype (%) (HEK-293T; [3]): 0%
- Population Mitochondria Different-Phenotype (%) (HEK-293T; [3]): 27% and 44%
- Population Mitotic Cells (%) (HEK-293T; [3]): 64% and 57%
- Population Normal (%) (HEK-293T; [3]): 95% and 97%
- Population Pyknosed Nuclei (%) (HEK-293T; [3]): 10% and 7%
- Population Tubulin-Different-Phenotype (%) (HEK-293T; [3]): 19% and 16%
- Total Cell Count (HEK-293T; [3]): 540 and 472
